Test results from ChEMBL document CHEMBL1821640, “Novel 1,2,3-triazole derivatives for use against Mycobacterium tuberculosis H37Rv (ATCC 27294) strain” (J Med Chem, 2011).
Values after ≈ are worked out from the molar mass of the structure shown.

Key:
[1] = tested on: Mycobacterium tuberculosis; assay: Antimicrobial activity against Mycobacterium tuberculosis H37Rv ATCC 27294 after 5 days by Microplate Alamar blue assay; format: functional; conditions: H37Rv ATCC 27294, 120 h
Summary of the method: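 M. tuberculosis H37Rv grown 24 h at 37 °C, 150 rpm, in Middlebrook 7H9 + 10% OADC, washed, set to 0.1 McFarland and diluted 1:25. Two-fold dilutions in 7H9, final […], 5 days at 37 °C. Resazurin (Alamar Blue)/10% Tween 80 added for 24 h. MIC is the lowest concentration preventing a blue-to-pink change. Triplicates averaged.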

[2] = Cytotoxicity against african green monkey BGMK cells after 24 hrs by MTT assay; format: cell-based; conditions: chlorocebus aethiops, read-out: MLD50
[3] = Selectivity index, ratio of MDL50 for african green monkey BGM cells to MIC for Mycobacterium tuberculosis H37Rv ATCC 27294; format: functional
[4] = Cytotoxicity against human HepG2 cells after 24 hrs by MTT assay; format: cell-based; conditions: read-out: MLD50
Summary of the method: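 HepG2 cells kept in RPMI 1640 with 10% heat-inactivated FCS and gentamicin at 37 °C under 5% CO2. Seeded at 5 × 10^3 cells/well and allowed to adhere for 18 h. Exposed to compound at 200–25 μg/mL for 24 h, then MTT (5 mg/mL solution) for 3 h. Absorbance is taken as % of untreated control after background subtraction, and MLD50 is derived.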

[5] = Selectivity index, ratio of MDL50 for human HepG2 cells to MIC for Mycobacterium tuberculosis H37Rv ATCC 27294; format: functional

OCc1cn(-c2ccccc2)nn1
MIC [1]: > 100 µg/mL

OCc1cn(-c2ccc(Cl)cc2)nn1
MIC [1]: > 100 µg/mL

O=C(N/N=C/c1cn(-c2ccc(F)cc2)nn1)c1ccncc1
CC50 at 24 h [2]: > 1000 µg/mL | Ratio [3]: >800 | CC50 at 24 h [4]: > 1000 µg/mL | MIC [1]: 4 µM | Ratio [5]: >800

OCc1cn(-c2ccc(F)cc2)nn1
MIC [1]: > 100 µg/mL

OCc1cn(-c2cccc(Cl)c2)nn1
MIC [1]: > 100 µg/mL

OCc1cn(-c2ccccc2Cl)nn1
MIC [1]: > 100 µg/mL

Cc1ccc(-n2cc(CO)nn2)cc1
MIC [1]: > 100 µg/mL

Cc1cccc(-n2cc(CO)nn2)c1
MIC [1]: > 100 µg/mL

Cc1ccccc1-n1cc(CO)nn1
MIC [1]: > 100 µg/mL

O=[N+]([O-])c1ccc(-n2cc(CO)nn2)cc1
MIC [1]: > 100 µg/mL

COc1ccc(-n2cc(CO)nn2)cc1
MIC [1]: > 100 µg/mL

COc1cccc(-n2cc(CO)nn2)c1
MIC [1]: > 100 µg/mL

COc1ccccc1-n1cc(CO)nn1
MIC [1]: > 100 µg/mL

OCc1cn(-c2ccc(Cl)c(Cl)c2)nn1
MIC [1]: > 100 µg/mL

OCc1cn(-c2cc(Cl)ccc2Cl)nn1
MIC [1]: > 100 µg/mL

OCc1cn(-c2cc(Cl)cc(Cl)c2)nn1
MIC [1]: > 100 µg/mL

N#Cc1ccc(-n2cc(CO)nn2)cc1
MIC [1]: > 100 µg/mL

N#Cc1cccc(-n2cc(CO)nn2)c1
MIC [1]: > 100 µg/mL

OCc1cn(-c2ccc(Br)cc2)nn1
MIC [1]: > 100 µg/mL

Nc1nnc(-c2cccc(-n3cc(CO)nn3)c2)s1
MIC [1]: > 100 µg/mL

O=Cc1cn(-c2ccccc2)nn1
MIC [1]: 144 µM

O=Cc1cn(-c2ccc(F)cc2)nn1
MIC [1]: 131 µM

O=Cc1cn(-c2ccc(Cl)cc2)nn1
CC50 at 24 h [2]: 97 µg/mL (≈ 467 µM) | Ratio [3]: 8 | CC50 at 24 h [4]: 71 µg/mL (≈ 342 µM) | MIC [1]: 60.2 µM | Ratio [5]: 6

O=Cc1cn(-c2ccccc2Cl)nn1
MIC [1]: 241 µM

Cc1ccc(-n2cc(C=O)nn2)cc1
MIC [1]: 66.7 µM

Cc1cccc(-n2cc(C=O)nn2)c1
MIC [1]: 134 µM

Cc1ccccc1-n1cc(C=O)nn1
MIC [1]: 267 µM

O=Cc1cn(-c2ccc([N+](=O)[O-])cc2)nn1
MIC [1]: 115 µM

COc1ccc(-n2cc(C=O)nn2)cc1
MIC [1]: 123 µM

COc1cccc(-n2cc(C=O)nn2)c1
MIC [1]: 123 µM

COc1ccccc1-n1cc(C=O)nn1
MIC [1]: 246 µM

O=Cc1cn(-c2ccc(Cl)c(Cl)c2)nn1
MIC [1]: 207 µM

O=Cc1cn(-c2cc(Cl)ccc2Cl)nn1
MIC [1]: > 100 µg/mL

O=C(N/N=C/c1cn(-c2ccccc2)nn1)c1ccncc1
CC50 at 24 h [2]: > 1000 µg/mL | Ratio [3]: >400 | CC50 at 24 h [4]: > 1000 µg/mL | MIC [1]: 8.5 µM | Ratio [5]: >400

O=C(N/N=C/c1cn(-c2ccc(Cl)cc2)nn1)c1ccncc1
CC50 at 24 h [2]: > 1000 µg/mL | Ratio [3]: >1612 | CC50 at 24 h [4]: > 1000 µg/mL | MIC [1]: 1.8 µM | Ratio [5]: >1612

O=C(N/N=C/c1cn(-c2cccc(Cl)c2)nn1)c1ccncc1
CC50 at 24 h [2]: > 1000 µg/mL | Ratio [3]: >1612 | CC50 at 24 h [4]: > 1000 µg/mL | MIC [1]: 1.8 µM | Ratio [5]: >1612

O=C(N/N=C/c1cn(-c2ccccc2Cl)nn1)c1ccncc1
CC50 at 24 h [2]: > 1000 µg/mL | Ratio [3]: >800 | CC50 at 24 h [4]: 263 µg/mL (≈ 805 µM) | MIC [1]: 3.8 µM | Ratio [5]: 210

Cc1ccc(-n2cc(/C=N/NC(=O)c3ccncc3)nn2)cc1
CC50 at 24 h [2]: > 1000 µg/mL | Ratio [3]: >800 | CC50 at 24 h [4]: 118 µg/mL (≈ 385 µM) | MIC [1]: 4 µM | Ratio [5]: 94

Cc1cccc(-n2cc(/C=N/NC(=O)c3ccncc3)nn2)c1
CC50 at 24 h [2]: 262 µg/mL (≈ 855 µM) | Ratio [3]: 422 | CC50 at 24 h [4]: 124 µg/mL (≈ 405 µM) | MIC [1]: 2 µM | Ratio [5]: 200

Cc1ccccc1-n1cc(/C=N/NC(=O)c2ccncc2)nn1
CC50 at 24 h [2]: > 1000 µg/mL | Ratio [3]: 400 | CC50 at 24 h [4]: 314 µg/mL (≈ 1030 µM) | MIC [1]: 8.1 µM | Ratio [5]: 126

O=C(N/N=C/c1cn(-c2ccc([N+](=O)[O-])cc2)nn1)c1ccncc1
CC50 at 24 h [2]: > 1000 µg/mL | Ratio [3]: >1612 | CC50 at 24 h [4]: > 1000 µg/mL | MIC [1]: 1.8 µM | Ratio [5]: >1612

COc1ccc(-n2cc(/C=N/NC(=O)c3ccncc3)nn2)cc1
CC50 at 24 h [2]: > 1000 µg/mL | Ratio [3]: >400 | CC50 at 24 h [4]: > 1000 µg/mL | MIC [1]: 7.7 µM | Ratio [5]: >400

COc1cccc(-n2cc(/C=N/NC(=O)c3ccncc3)nn2)c1
CC50 at 24 h [2]: > 1000 µg/mL | Ratio [3]: >800 | MIC [1]: 3.8 µM

COc1ccccc1-n1cc(/C=N/NC(=O)c2ccncc2)nn1
CC50 at 24 h [2]: > 1000 µg/mL | Ratio [3]: >1612 | CC50 at 24 h [4]: > 1000 µg/mL | MIC [1]: 1.9 µM | Ratio [5]: >1612

O=C(N/N=C/c1cn(-c2ccc(Cl)c(Cl)c2)nn1)c1ccncc1
CC50 at 24 h [2]: > 1000 µg/mL | Ratio [3]: >400 | CC50 at 24 h [4]: > 1000 µg/mL | MIC [1]: 6.9 µM | Ratio [5]: >400

O=C(N/N=C/c1cn(-c2cc(Cl)ccc2Cl)nn1)c1ccncc1
CC50 at 24 h [2]: > 1000 µg/mL | Ratio [3]: >800 | CC50 at 24 h [4]: > 1000 µg/mL | MIC [1]: 3.4 µM | Ratio [5]: >800

COC(=O)c1cn(-c2cc(Cl)cc(Cl)c2)nn1
MIC [1]: > 100 µg/mL

FC(F)(F)c1cn(-c2cc(Cl)cc(Cl)c2)nn1
MIC [1]: 177 µM

FCc1cn(-c2ccc(Cl)cc2)nn1
MIC [1]: 472 µM

FCc1cn(-c2cccc(Cl)c2)nn1
MIC [1]: 472 µM

FCc1cn(-c2cc(Cl)cc(Cl)c2)nn1
MIC [1]: 406 µM

N#Cc1ccc(-n2cc(CF)nn2)cc1
MIC [1]: > 100 µg/mL

N#Cc1cccc(-n2cc(CF)nn2)c1
MIC [1]: > 100 µg/mL

FCc1cn(-c2ccc(Br)cc2)nn1
MIC [1]: 390 µM

Nc1nnc(-c2cccc(-n3cc(C(F)F)nn3)c2)s1
MIC [1]: 340 µM

C=Cc1cn(-c2ccccc2)nn1
MIC [1]: > 100 µg/mL

C=Cc1cn(-c2ccc(Cl)cc2)nn1
MIC [1]: 243 µM

C=Cc1cn(-c2ccc([N+](=O)[O-])cc2)nn1
MIC [1]: > 100 µg/mL

C=Cc1cn(-c2ccc(OC)cc2)nn1
MIC [1]: 244 µM

C=Cc1cn(-c2ccccc2OC)nn1
MIC [1]: > 100 µg/mL

C=Cc1cn(-c2ccc(Cl)c(Cl)c2)nn1
MIC [1]: > 100 µg/mL

C=Cc1cn(-c2cc(Cl)ccc2Cl)nn1
CC50 at 24 h [2]: > 1000 µg/mL | Ratio [3]: >321 | CC50 at 24 h [4]: > 1000 µg/mL | MIC [1]: 13 µM | Ratio [5]: >321

O=Cc1cn(-c2cccc(Cl)c2)nn1
MIC [1]: 121 µM

FC(F)c1cn(-c2cccc(Cl)c2)nn1
MIC [1]: > 100 µg/mL

N#Cc1cccc(-n2cc(C(F)F)nn2)c1
MIC [1]: 114 µM

NNC(=O)c1ccncc1 [ISONIAZID]
MIC [1]: 0.437 µM

CO[C@H]1/C=C/O[C@@]2(C)Oc3c(C)c(O)c4c(O)c(c(/C=N/N5CCN(C)CC5)c(O)c4c3C2=O)NC(=O)/C(C)=C\C=C\[C@H](C)[C@H](O)[C@@H](C)[C@@H](O)[C@@H](C)[C@H](OC(C)=O)[C@@H]1C [RIFAMPIN]
MIC [1]: 1.21 µM
